Measurements from ChEMBL document CHEMBL2150886, “Synthesis of [3β-acetoxy-urs-12-en-28-oyl]-1-monoglyceride and investigation on its anti tumor effects against BGC-823” (Bioorg Med Chem, 2011).
pIC50: −log10 of the molar value. Active and inactive are the calls of the source. The calls are words filed in the database; no cut-off is given here.

Key:
BGC-823 [1] = experiment: Induction of apoptosis in human BGC823 cells assessed as late apoptotic cell population at 20 uM by annexinV/propidium iodide staining (reference value: 2.1%); assay type: functional
BGC-823 [2] = experiment: Induction of apoptosis in human BGC823 cells assessed as increase in caspase 3 activity at 10 uM incubated for 48 hrs relative to untreated control; assay type: functional
Method in brief: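 BGC-823 cells were exposed to 0, 10 or 20 µM for 48 h, detached with trypsin/EDTA and washed in cold PBS. About 10⁶ cells were lysed, and the lysate was incubated 1 h with Ac-DEVD-pNA, with cleavage read at 405 nm. Activity was normalised to Bradford protein and expressed relative to the untreated control. Mean ± SD of three independent experiments.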

Mus musculus [3] = experiment: Toxicity in human BGC823 cells xenografted nude mouse assessed as body weight changes at 6 mg/kg, iv treated 3 times on day 1, day 4 and day 7 post tumor implant (reference value: 20.79 +/- 1.29 grams); assay type: organism-based, BGC-823; parameters: dose 6 mg/kg, route intravenous; settings: in vivo
Method in brief: (§1)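 Nude mice (male, 5 weeks, 18–22 g) carried subcutaneous BGC-823 xenografts from 1 × 10⁷ cells. Dosing started at about 200 mm³ tumour volume, with eight mice per group. Each dose was 0.2 mL given iv; the saline control received 0.9% saline. Body weight was recorded on days 1, 4, 7, 10, 13 and 16 of treatment and reported as mean ± SD, n = 8.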

Mus musculus [4] = experiment: Toxicity in human BGC823 cells xenografted nude mouse assessed as body weight changes at 6 mg/kg, iv treated […] on day 1, 4, 7, 10, 13 and day 16 post tumor implant (reference value: 20.12 +/- 1.52 grams); assay type: organism-based, BGC-823; parameters: dose 6 mg/kg, route intravenous; settings: in vivo
BGC-823 [5] = experiment: Induction of cell shrinkage in human BGC823 cells at 30 uM incubated for 48 hrs by MTT assay; assay type: functional, cell-based
BGC-823 [6] = experiment: Induction of apoptosis in human BGC823 cells assessed as necrotic damaged cell population at 30 uM by annexinV/propidium iodide staining (reference value: 0.5%; assay type: functional
Mus musculus [7] = experiment: Toxicity in human BGC823 cells xenografted nude mouse assessed as body weight changes at 30 mg/kg, iv treated 4 times on day 1, 4, 7 and 10 post tumor implant (reference value: 20.54 +/- 1.45 grams); assay type: organism-based, BGC-823; parameters: dose 30 mg/kg, route intravenous; settings: in vivo; method in brief: as §1
BGC-823 [8] = experiment: Induction of apoptosis in human BGC823 cells assessed as early apoptotic cell population at 30 uM by annexinV/propidium iodide staining (reference value: 1.9%); assay type: functional
BGC-823 [9] = experiment: Induction of apoptosis in human BGC823 cells assessed as early apoptotic cell population at 10 uM by annexinV/propidium iodide staining (reference value: 1.9%); assay type: functional
BGC-823 [10] = experiment: Cell cycle arrest in human BGC823 cells assessed as accumulation of cells at subG0/G1 phase at 20 uM incubated for 24 hrs by propidium iodide staining based flow cytometry (Rvb= 0.66%); assay type: functional
Method in brief: (§2)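 BGC-823 cells were exposed to 20 µM for 24, 48 or 72 h, or to 10, 20 or 40 µM for 48 h. About 10⁶ cells were harvested and stained with propidium iodide using a cell cycle kit, then analysed by flow cytometry. Percentages were read for sub-G0/G1, G0/G1, S and G2/M. Each experiment was run at least three times; mean ± SD.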

BGC-823 [11] = experiment: Cell cycle arrest in human BGC823 cells assessed as accumulation of cells at subG0/G1 phase at 20 uM incubated for 72 hrs by propidium iodide staining based flow cytometry (Rvb= 0.66%); assay type: functional; method in brief: as §2
BGC-823 [12] = experiment: Induction of apoptosis in human BGC823 cells assessed as necrotic damaged cell population at 10 uM by annexinV/propidium iodide staining (reference value: 0.5%; assay type: functional
Mus musculus [13] = experiment: Toxicity in human BGC823 cells xenografted nude mouse assessed as body weight changes at 30 mg/kg, iv treated 5 times on day 1, 4, 7, 10 and day 13 post tumor implant (reference value: 20.21 +/- 1.83 grams); assay type: organism-based, BGC-823; parameters: dose 30 mg/kg, route intravenous; settings: in vivo; method in brief: as §1
BGC-823 [14] = experiment: Induction of apoptosis in human BGC823 cells assessed as early apoptotic cell population at 20 uM by annexinV/propidium iodide staining (reference value: 1.9%); assay type: functional
BGC-823 [15] = experiment: Induction of apoptosis in human BGC823 cells assessed as late apoptotic cell population at 10 uM by annexinV/propidium iodide staining (reference value: 2.1%); assay type: functional
[16] = Cytotoxicity against human GES-1 cells incubated for 48 hrs by MTT assay; assay type: cell-based; settings: GES1, 48 h
Method in brief: (§3)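 Cells were grown in RPMI-1640 with 10% heat-inactivated FCS at 37 °C under 5% CO₂, seeded at 5 × 10³ per well and left 24 h. Compounds in DMSO were diluted in medium to 0.5% final DMSO; controls received 0.5% DMSO. Exposure was 24–72 h, followed by MTT for 4 h, formazan dissolved in DMSO, and A570. Six wells per sample; IC₅₀ taken at 50% inhibition; ≥3 repeats.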

BGC-823 [17] = experiment: Cell cycle arrest in human BGC823 cells assessed as accumulation of cells at subG0/G1 phase at 40 uM incubated by propidium iodide staining based flow cytometry (Rvb= 0.66%); assay type: functional; settings: TDE = time-dependent effect; method in brief: as §2
BGC-823 [18] = experiment: Induction of apoptosis in human BGC823 cells assessed as early apoptotic cell population at 40 uM by annexinV/propidium iodide staining (reference value: 1.9%); assay type: functional
BGC-823 [19] = experiment: Reduction in survivin protein expression in human BGC823 cells incubated for 48 hrs by Western blotting; assay type: functional, cell-based
Method in brief: (§4)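 BGC-823 cells were treated with 10, 20 or 40 µM for 48 h, detached with trypsin/EDTA, and more than 10⁶ cells were lysed. Protein was quantified by Bradford, and 150–200 µg per lane was run on 12.5% SDS-PAGE and transferred to PVDF. Antibodies: Survivin 1:1000, Bcl-2 1:200, β-actin 1:1000; HRP secondary 1 h; ECL detection. Expression was quantified relative to control.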

BGC-823 [20] = experiment: Induction of apoptosis in human BGC823 cells assessed as late apoptotic cell population at 40 uM by annexinV/propidium iodide staining (reference value: 2.1%); assay type: functional
BGC-823 [21] = experiment: Reduction in BCL-2 protein expression in human BGC823 cells at 1o to 40 uM incubated for 48 hrs by Western blotting; assay type: functional, cell-based; method in brief: as §4
BGC-823 [22] = experiment: Induction of apoptosis in human BGC823 cells assessed as viable cell population at 10 uM by annexinV/propidium iodide staining (reference value: 95.5%); assay type: functional
BGC-823 [23] = experiment: Induction of apoptosis in human BGC823 cells assessed as viable cell population at 30 uM by annexinV/propidium iodide staining (reference value: 95.5%); assay type: functional
HepG2 = experiment: Cytotoxicity against human HepG2 cells incubated for 48 hrs by MTT assay; assay type: functional, cell-based; settings: HepG2, 48 h; method in brief: as §3
BGC-823 [24] = experiment: Induction of apoptosis in human BGC823 cells assessed as late apoptotic cell population at 30 uM by annexinV/propidium iodide staining (reference value: 2.1%); assay type: functional
BGC-823 [25] = experiment: Reduction in survivin protein expression in human BGC823 cells at 20 uM incubated for 48 hrs by Western blotting; assay type: functional; method in brief: as §4
BGC-823 [26] = experiment: Induction of apoptosis in human BGC823 cells assessed as necrotic damaged cell population at 40 uM by annexinV/propidium iodide staining (reference value: 0.5%; assay type: functional

## CC(=O)O[C@H]1CC[C@]2(C)[C@H]3CC=C4[C@@H]5[C@@H](C)[C@H](C)CC[C@]5(C(=O)OCC(O)CO)CC[C@@]4(C)[C@]3(C)CC[C@H]2C1(C)C (some centres not stated)
BGC-823 [1]
  Activity: 2.3%
BGC-823 [2]
  fold change (FC): 2.54
Mus musculus [3]
  Activity: 20.13 g
Mus musculus [4]
  Activity: 20.09 g
BGC-823 [5]
  Activity: Active
BGC-823 [6]
  Activity: 6.5%
Mus musculus [7]
  Activity: 19.16 g
BGC-823 [8]
  Activity: 45.1%
BGC-823 [9]
  Activity: 4.5%
BGC-823 [10]
  Activity: 3.71%
BGC-823 [11]
  Activity: 13.63%
BGC-823 [12]
  Activity: 0.2%
Mus musculus [13]
  Activity: 19.69 g
BGC-823 [14]
  Activity: 19.4%
BGC-823 [15]
  Activity: 2.6%
[16]
  pIC50: 3.81
BGC-823 [17]
  Activity: tde
BGC-823 [18]
  Activity: 7.4%
BGC-823 [19]
  Activity: Dose-dependent effect
BGC-823 [20]
  Activity: 89.5%
BGC-823 [21]
  Activity: Active
BGC-823 [22]
  Activity: 92.7%
BGC-823 [23]
  Activity: 19.4%
HepG2
  pIC50: 4.56
BGC-823 [24]
  Activity: 29%
BGC-823 [25]
  Activity: 43.1%
BGC-823 [26]
  Activity: 2.3%
